Measurements taken from ChEMBL document CHEMBL5329146, “Thiourea derivatives containing 4-arylthiazoles and d-glucose moiety: design, synthesis, antimicrobial activity evaluation, and molecular docking/dynamics simulations” (RSC Med Chem, 2023).
Converted amounts (≈) assume the structure as drawn.

Tests used:
Fusarium oxysporum = experiment: Antifungal activity against Fusarium oxysporum assessed as inhibition of fungal growth incubated for 72 hrs by agar dilution method; format: functional
Method in brief: (§1)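 Agar dilution on Sabouraud dextrose agar, with compound solutions at 400 down to 0.78 μg mL−1 (twofold series). Fungal suspensions containing […] were applied to agar plates serially diluted with test compound. Plates were incubated at 35 °C, and MIC was read after 72 h. Experiments were performed three times.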

Staphylococcus aureus = experiment: Antibacterial activity against Staphylococcus aureus assessed as inhibition of visible bacterial growth incubated for 18 to 20 hrs by microbroth dilution method; format: functional; conditions: time 18-20 hrs
Method in brief: (§2)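 Inoculum was a 4–6 h broth culture adjusted to 0.5 McFarland turbidity and diluted to a final 5 × 10^5 CFU mL−1. Plates were incubated at 35 °C for 18–20 h. MIC was the lowest concentration giving complete inhibition of visible growth. Run three times.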

Salmonella typhimurium = experiment: Antibacterial activity against Salmonella typhimurium assessed as inhibition of visible bacterial growth incubated for 18 to 20 hrs by microbroth dilution method; format: functional, Salmonella enterica subsp. enterica serovar Typhimurium; conditions: Salmonella enterica; time 18-20 hrs; method in brief: as §2
Escherichia coli = experiment: Antibacterial activity against Escherichia coli assessed as inhibition of visible bacterial growth incubated for 18 to 20 hrs by microbroth dilution method; format: functional; conditions: time 18-20 hrs; method in brief: as §2
Pseudomonas aeruginosa = experiment: Antibacterial activity against Pseudomonas aeruginosa assessed as inhibition of visible bacterial growth incubated for 18 to 20 hrs by microbroth dilution method; format: functional; conditions: time 18-20 hrs; method in brief: as §2
Aspergillus niger = experiment: Antifungal activity against Aspergillus niger assessed as inhibition of fungal growth incubated for 72 hrs by agar dilution method; format: functional; method in brief: as §1
Bacillus subtilis = experiment: Antibacterial activity against Bacillus subtilis assessed as inhibition of visible bacterial growth incubated for 18 to 20 hrs by microbroth dilution method; format: functional; conditions: time 18-20 hrs; method in brief: as §2
Clostridioides difficile = experiment: Antibacterial activity against Clostridium difficile assessed as inhibition of visible bacterial growth incubated for 18 to 20 hrs by microbroth dilution method; format: functional; conditions: time 18-20 hrs
Aspergillus flavus = experiment: Antifungal activity against Aspergillus flavus assessed as inhibition of fungal growth incubated for 72 hrs by agar dilution method; format: functional; method in brief: as §1
Saccharomyces cerevisiae = experiment: Antifungal activity against Saccharomyces cerevisiae assessed as inhibition of fungal growth incubated for 72 hrs by agar dilution method; format: functional; method in brief: as §1
Candida albicans = experiment: Antifungal activity against Candida albicans assessed as inhibition of fungal growth incubated for 72 hrs by agar dilution method; format: functional; method in brief: as §1
[1] = tested on: Staphylococcus epidermidis; experiment: Antibacterial activity against Staphylococcus epidermidis assessed as inhibition of visible bacterial growth incubated for 18 to 20 hrs by microbroth dilution method; format: functional; conditions: time 18-20 hrs; method in brief: as §2
Streptococcus pneumoniae = experiment: Antibacterial activity against Streptococcus pneumoniae assessed as inhibition of visible bacterial growth incubated for 18 to 20 hrs by microbroth dilution method; format: functional; conditions: time 18-20 hrs
Klebsiella pneumoniae = experiment: Antibacterial activity against Klebsiella pneumoniae assessed as inhibition of visible bacterial growth incubated for 18 to 20 hrs by microbroth dilution method; format: functional; conditions: time 18-20 hrs; method in brief: as §2
Topoisomerase IV = Topoisomerase IV (Staphylococcus aureus, UniProt P0C1S7+P0C1U9); experiment: Inhibition of Staphylococcus aureus DNA topoisomerase 4 using supercoiled plasmid DNA as substrate; format: protein-complex assay
Dihydrofolate reductase = Dihydrofolate reductase (Staphylococcus aureus, UniProt P0A017); experiment: Inhibition of Staphylococcus aureus DHFR preincubated for 5 mins followed by dihydrofolic acid addition and measured for 10 mins by absorbance based assay
DNA gyrase = DNA gyrase (Staphylococcus aureus, UniProt P0A0K8+P20831); experiment: Inhibition of Staphylococcus aureus DNA gyrase incubated for 30 mins in presence of relaxed plasmid DNA by supercoiling based gel electrophoresis analysis; format: protein-complex assay
DNA gyrase, sequence (P0A0K8 whole entry): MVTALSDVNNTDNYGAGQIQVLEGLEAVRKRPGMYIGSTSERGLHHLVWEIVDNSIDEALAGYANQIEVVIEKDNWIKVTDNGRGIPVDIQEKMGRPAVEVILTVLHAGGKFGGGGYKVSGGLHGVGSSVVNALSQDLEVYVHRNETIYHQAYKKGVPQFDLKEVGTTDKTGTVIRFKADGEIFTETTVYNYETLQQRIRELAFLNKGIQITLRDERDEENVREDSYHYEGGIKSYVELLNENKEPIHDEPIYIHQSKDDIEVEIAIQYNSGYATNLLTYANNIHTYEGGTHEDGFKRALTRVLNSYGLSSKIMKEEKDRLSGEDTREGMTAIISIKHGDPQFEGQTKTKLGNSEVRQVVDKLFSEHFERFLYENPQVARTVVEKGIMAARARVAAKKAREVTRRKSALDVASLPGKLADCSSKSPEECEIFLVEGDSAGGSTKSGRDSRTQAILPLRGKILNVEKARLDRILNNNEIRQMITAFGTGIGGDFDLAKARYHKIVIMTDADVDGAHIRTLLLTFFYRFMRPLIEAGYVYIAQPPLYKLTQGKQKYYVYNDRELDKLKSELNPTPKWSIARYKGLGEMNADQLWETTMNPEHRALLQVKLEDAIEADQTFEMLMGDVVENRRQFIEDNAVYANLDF
DNA gyrase, sequence (P20831 whole entry): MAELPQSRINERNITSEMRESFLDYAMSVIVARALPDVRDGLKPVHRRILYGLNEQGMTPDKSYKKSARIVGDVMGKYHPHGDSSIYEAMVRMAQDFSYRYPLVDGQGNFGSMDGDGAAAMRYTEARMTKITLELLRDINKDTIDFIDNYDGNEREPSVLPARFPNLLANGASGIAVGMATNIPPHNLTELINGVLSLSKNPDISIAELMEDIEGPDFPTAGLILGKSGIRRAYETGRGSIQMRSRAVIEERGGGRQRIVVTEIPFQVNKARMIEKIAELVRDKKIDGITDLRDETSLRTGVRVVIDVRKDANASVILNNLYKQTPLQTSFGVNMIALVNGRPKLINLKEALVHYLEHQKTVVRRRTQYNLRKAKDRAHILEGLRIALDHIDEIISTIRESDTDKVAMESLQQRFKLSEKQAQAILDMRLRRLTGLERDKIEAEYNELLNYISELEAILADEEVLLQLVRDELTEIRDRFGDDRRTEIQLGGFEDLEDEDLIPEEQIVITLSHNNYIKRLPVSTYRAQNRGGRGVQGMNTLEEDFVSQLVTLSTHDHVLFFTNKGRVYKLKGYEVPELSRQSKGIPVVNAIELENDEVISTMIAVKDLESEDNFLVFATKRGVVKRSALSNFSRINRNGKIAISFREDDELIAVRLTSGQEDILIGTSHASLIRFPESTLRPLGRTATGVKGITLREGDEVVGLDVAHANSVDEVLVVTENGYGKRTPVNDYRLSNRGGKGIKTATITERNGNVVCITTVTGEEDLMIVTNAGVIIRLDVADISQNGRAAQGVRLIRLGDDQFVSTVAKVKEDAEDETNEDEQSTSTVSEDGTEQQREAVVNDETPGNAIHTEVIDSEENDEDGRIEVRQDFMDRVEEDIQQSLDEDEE

Dihydrofolate reductase, sequence (P0A017 whole entry): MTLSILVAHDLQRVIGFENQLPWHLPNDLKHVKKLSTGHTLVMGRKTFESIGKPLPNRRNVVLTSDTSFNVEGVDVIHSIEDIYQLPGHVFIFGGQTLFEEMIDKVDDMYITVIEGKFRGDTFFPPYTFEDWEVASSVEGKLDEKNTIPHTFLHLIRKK
Topoisomerase IV, sequence (P0C1U9 whole entry): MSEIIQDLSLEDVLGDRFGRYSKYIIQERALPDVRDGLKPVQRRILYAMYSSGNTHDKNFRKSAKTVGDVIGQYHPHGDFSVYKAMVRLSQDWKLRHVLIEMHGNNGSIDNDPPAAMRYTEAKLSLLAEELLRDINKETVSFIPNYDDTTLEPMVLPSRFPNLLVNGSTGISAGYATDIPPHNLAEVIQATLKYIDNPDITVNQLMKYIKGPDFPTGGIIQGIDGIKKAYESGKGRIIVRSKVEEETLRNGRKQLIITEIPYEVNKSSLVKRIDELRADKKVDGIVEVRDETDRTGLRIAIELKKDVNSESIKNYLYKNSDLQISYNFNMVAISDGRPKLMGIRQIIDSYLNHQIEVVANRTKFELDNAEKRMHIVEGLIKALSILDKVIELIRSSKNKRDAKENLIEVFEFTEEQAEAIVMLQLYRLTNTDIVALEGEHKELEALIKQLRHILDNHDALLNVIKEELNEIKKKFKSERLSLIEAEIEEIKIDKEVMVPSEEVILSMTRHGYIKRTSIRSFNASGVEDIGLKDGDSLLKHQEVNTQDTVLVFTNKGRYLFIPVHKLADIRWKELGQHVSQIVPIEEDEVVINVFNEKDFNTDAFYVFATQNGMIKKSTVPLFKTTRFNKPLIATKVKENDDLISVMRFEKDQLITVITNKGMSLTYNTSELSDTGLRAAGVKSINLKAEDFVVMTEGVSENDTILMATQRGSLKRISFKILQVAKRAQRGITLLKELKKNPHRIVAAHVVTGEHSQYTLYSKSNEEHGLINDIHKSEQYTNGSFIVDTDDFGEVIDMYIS
Topoisomerase IV, sequence (P0C1S7 whole entry): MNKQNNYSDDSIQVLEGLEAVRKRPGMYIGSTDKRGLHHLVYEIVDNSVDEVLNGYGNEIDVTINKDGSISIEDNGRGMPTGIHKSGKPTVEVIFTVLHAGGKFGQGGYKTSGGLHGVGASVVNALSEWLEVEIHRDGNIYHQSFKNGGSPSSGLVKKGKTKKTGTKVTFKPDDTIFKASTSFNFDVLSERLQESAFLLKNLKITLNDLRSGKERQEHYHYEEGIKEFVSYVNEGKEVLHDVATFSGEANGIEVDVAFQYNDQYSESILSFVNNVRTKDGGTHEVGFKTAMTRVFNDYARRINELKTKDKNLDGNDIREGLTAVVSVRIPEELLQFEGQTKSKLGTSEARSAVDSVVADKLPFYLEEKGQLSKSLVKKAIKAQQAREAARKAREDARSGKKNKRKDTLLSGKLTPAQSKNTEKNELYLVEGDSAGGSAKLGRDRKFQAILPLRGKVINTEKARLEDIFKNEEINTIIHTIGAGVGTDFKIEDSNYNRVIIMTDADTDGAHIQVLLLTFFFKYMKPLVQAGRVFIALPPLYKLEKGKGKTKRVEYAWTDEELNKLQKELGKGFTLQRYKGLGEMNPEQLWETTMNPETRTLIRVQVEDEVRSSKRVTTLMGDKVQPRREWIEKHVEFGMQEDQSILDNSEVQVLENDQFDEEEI

Row | SMILES | MIC (Fusarium oxysporum) [µg/mL] | MIC (Staphylococcus aureus) [µg/mL] | MIC (Salmonella typhimurium) [µg/mL] | MIC (Escherichia coli) [µg/mL] | MIC (Pseudomonas aeruginosa) [µg/mL] | MIC (Aspergillus niger) [µg/mL] | MIC (Bacillus subtilis) [µg/mL] | MIC (Clostridioides difficile) [µg/mL] | MIC (Aspergillus flavus) [µg/mL] | MIC (Saccharomyces cerevisiae) [µg/mL] | MIC (Candida albicans) [µg/mL] | MIC [1] [µg/mL] | MIC (Streptococcus pneumoniae) [µg/mL] | MIC (Klebsiella pneumoniae) [µg/mL] | IC50 (Topoisomerase IV) [µM] | IC50 (Dihydrofolate reductase) [µM] | IC50 (DNA gyrase) [µM]
1 | CC(=O)OC[C@H]1O[C@@H](NC(=S)Nc2nc(-c3ccc(Br)cc3)cs2)[C@H](OC(C)=O)[C@@H](OC(C)=O)[C@@H]1OC(C)=O | 0.78 (≈ 1.21 µM) | 12.5 (≈ 19.4 µM) | 0.78 (≈ 1.21 µM) | 1.56 (≈ 2.42 µM) | 100 (≈ 155 µM) | 50 (≈ 77.6 µM) | 3.12 (≈ 4.85 µM) | 6.25 (≈ 9.7 µM) | 3.12 (≈ 4.85 µM) | 25 (≈ 38.8 µM) | 50 (≈ 77.6 µM) | 25 (≈ 38.8 µM) | 50 (≈ 77.6 µM) | 6.25 (≈ 9.7 µM) | – | – | –
2 | CC(=O)OC[C@H]1O[C@@H](NC(=S)Nc2nc(-c3ccccc3)cs2)[C@H](OC(C)=O)[C@@H](OC(C)=O)[C@@H]1OC(C)=O | 6.25 (≈ 11 µM) | 200 (≈ 354 µM) | 400 (≈ 707 µM) | 100 (≈ 177 µM) | 6.25 (≈ 11 µM) | 0.78 (≈ 1.38 µM) | 25 (≈ 44.2 µM) | 50 (≈ 88.4 µM) | 50 (≈ 88.4 µM) | 1.56 (≈ 2.76 µM) | 3.12 (≈ 5.52 µM) | 0.78 (≈ 1.38 µM) | 25 (≈ 44.2 µM) | 25 (≈ 44.2 µM) | – | – | –
3 | CC(=O)OC[C@H]1O[C@@H](NC(=S)Nc2nc(-c3cccc([N+](=O)[O-])c3)cs2)[C@H](OC(C)=O)[C@@H](OC(C)=O)[C@@H]1OC(C)=O | 50 (≈ 81.9 µM) | 6.25 (≈ 10.2 µM) | 3.12 (≈ 5.12 µM) | 0.78 (≈ 1.28 µM) | 3.12 (≈ 5.12 µM) | 3.12 (≈ 5.12 µM) | 6.25 (≈ 10.2 µM) | 0.78 (≈ 1.28 µM) | 0.78 (≈ 1.28 µM) | 6.25 (≈ 10.2 µM) | 100 (≈ 164 µM) | 12.5 (≈ 20.5 µM) | 0.78 (≈ 1.28 µM) | 3.12 (≈ 5.12 µM) | – | – | –
4 | CCc1ccc(-c2csc(NC(=S)N[C@@H]3O[C@H](COC(C)=O)[C@@H](OC(C)=O)[C@H](OC(C)=O)[C@H]3OC(C)=O)n2)cc1 | 400 (≈ 674 µM) | 400 (≈ 674 µM) | 100 (≈ 168 µM) | 12.5 (≈ 21.1 µM) | 25 (≈ 42.1 µM) | 200 (≈ 337 µM) | 0.78 (≈ 1.31 µM) | 400 (≈ 674 µM) | 200 (≈ 337 µM) | 400 (≈ 674 µM) | 6.25 (≈ 10.5 µM) | 6.25 (≈ 10.5 µM) | 100 (≈ 168 µM) | 50 (≈ 84.2 µM) | – | – | –
5 | CC(=O)OC[C@H]1O[C@@H](NC(=S)Nc2nc(-c3ccc(C)cc3)cs2)[C@H](OC(C)=O)[C@@H](OC(C)=O)[C@@H]1OC(C)=O | 200 (≈ 345 µM) | 25 (≈ 43.1 µM) | 25 (≈ 43.1 µM) | 6.25 (≈ 10.8 µM) | 50 (≈ 86.3 µM) | 12.5 (≈ 21.6 µM) | 100 (≈ 173 µM) | 25 (≈ 43.1 µM) | 12.5 (≈ 21.6 µM) | 0.78 (≈ 1.35 µM) | 400 (≈ 690 µM) | 400 (≈ 690 µM) | 12.5 (≈ 21.6 µM) | 200 (≈ 345 µM) | – | – | –
6 | COc1ccc(-c2csc(NC(=S)N[C@@H]3O[C@H](COC(C)=O)[C@@H](OC(C)=O)[C@H](OC(C)=O)[C@H]3OC(C)=O)n2)cc1[N+](=O)[O-] | 25 (≈ 39 µM) | 0.78 (≈ 1.22 µM) | 50 (≈ 78 µM) | 200 (≈ 312 µM) | 0.78 (≈ 1.22 µM) | 100 (≈ 156 µM) | 50 (≈ 78 µM) | 200 (≈ 312 µM) | 1.56 (≈ 2.44 µM) | 200 (≈ 312 µM) | 12.5 (≈ 19.5 µM) | 50 (≈ 78 µM) | 6.25 (≈ 9.76 µM) | 0.78 (≈ 1.22 µM) | 67.3 | 0.13 | 1.25
7 | COc1ccc(-c2csc(NC(=S)N[C@@H]3O[C@H](COC(C)=O)[C@@H](OC(C)=O)[C@H](OC(C)=O)[C@H]3OC(C)=O)n2)cc1 | 12.5 (≈ 21 µM) | 1.56 (≈ 2.62 µM) | 6.25 (≈ 10.5 µM) | 3.12 (≈ 5.25 µM) | 12.5 (≈ 21 µM) | 6.25 (≈ 10.5 µM) | 400 (≈ 672 µM) | 3.12 (≈ 5.25 µM) | 6.25 (≈ 10.5 µM) | 12.5 (≈ 21 µM) | 0.78 (≈ 1.31 µM) | 100 (≈ 168 µM) | 3.12 (≈ 5.25 µM) | 1.56 (≈ 2.62 µM) | 79.2 | 0.17 | 1.37
8 | CC(=O)OC[C@H]1O[C@@H](NC(=S)Nc2nc(-c3ccc(Cl)cc3)cs2)[C@H](OC(C)=O)[C@@H](OC(C)=O)[C@@H]1OC(C)=O | 3.12 (≈ 5.21 µM) | 3.12 (≈ 5.21 µM) | 12.5 (≈ 20.8 µM) | 50 (≈ 83.3 µM) | 200 (≈ 333 µM) | 25 (≈ 41.7 µM) | 12.5 (≈ 20.8 µM) | 12.5 (≈ 20.8 µM) | 25 (≈ 41.7 µM) | 3.12 (≈ 5.21 µM) | 25 (≈ 41.7 µM) | 3.12 (≈ 5.21 µM) | 400 (≈ 667 µM) | 12.5 (≈ 20.8 µM) | 68.7 | 0.23 | 2.82
9 | O=C(O)c1cn(C2CC2)c2cc(N3CCNCC3)c(F)cc2c1=O [CIPROFLOXACIN] | – | 3.12 (≈ 9.43 µM) | 1.56 (≈ 4.71 µM) | – | 1.56 (≈ 4.71 µM) | – | 3.12 (≈ 9.43 µM) | – | – | – | – | 3.12 (≈ 9.43 µM) | – | 1.56 (≈ 4.71 µM) | – | – | –
10 | OC(Cn1cncn1)(Cn1cncn1)c1ccc(F)cc1F [FLUCONAZOLE] | 0.78 (≈ 2.55 µM) | – | – | – | – | 1.56 (≈ 5.09 µM) | – | – | 0.78 (≈ 2.55 µM) | 0.78 (≈ 2.55 µM) | 0.78 (≈ 2.55 µM) | – | – | – | – | – | –
11 | Clc1ccc(COC(Cn2ccnc2)c2ccc(Cl)cc2Cl)c(Cl)c1 (configuration not stated) [MICONAZOLE] | 3.12 (≈ 7.51 µM) | – | – | – | – | 1.56 (≈ 3.75 µM) | – | – | 1.56 (≈ 3.75 µM) | 3.12 (≈ 7.51 µM) | 3.12 (≈ 7.51 µM) | – | – | – | – | – | –
12 | CN[C@H](CC(C)C)C(=O)N[C@H]1C(=O)N[C@@H](CC(N)=O)C(=O)N[C@H]2C(=O)N[C@H]3C(=O)N[C@H](C(=O)N[C@H](C(=O)O)c4cc(O)cc(O)c4-c4cc3ccc4O)[C@H](O)c3ccc(c(Cl)c3)Oc3cc2cc(c3O[C@@H]2O[C@H](CO)[C@@H](O)[C@H](O)[C@H]2O[C@H]2C[C@](C)(N)[C@H](O)[C@H](C)O2)Oc2ccc(cc2Cl)[C@H]1O [VANCOMYCIN] | – | 1.56 (≈ 1.08 µM) | – | – | – | – | 1.56 (≈ 1.08 µM) | 1.56 (≈ 1.08 µM) | – | – | – | 0.78 (≈ 0.538 µM) | 1.56 (≈ 1.08 µM) | – | – | – | –
